Data set [1] concerns HEK293. As to the kind of experiment: Cytotoxicity against human HEK293 cells at 10 uM after 4 days by MTT assay. The data set is classed as cell-based. Conditions: hek293, 96 h. In a few lines:
(§1)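 MTT assay. HEK293 or MDCK cells kept at 37 °C, 5% CO2 in DMEM, seeded at 1500 cells per well. Continuous 4-day exposure to varying drug concentrations in triplicate wells, with a drug-free control. MTT read at end of day 4; IC50 determined.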
For orientation: Tetrazolium dyes change colour on reduction, which living cells bring about.

The target of data set [2] is T1, Cell division protein FtsZ (Staphylococcus aureus) (UniProt P0A031).
T1 sequence (whole entry): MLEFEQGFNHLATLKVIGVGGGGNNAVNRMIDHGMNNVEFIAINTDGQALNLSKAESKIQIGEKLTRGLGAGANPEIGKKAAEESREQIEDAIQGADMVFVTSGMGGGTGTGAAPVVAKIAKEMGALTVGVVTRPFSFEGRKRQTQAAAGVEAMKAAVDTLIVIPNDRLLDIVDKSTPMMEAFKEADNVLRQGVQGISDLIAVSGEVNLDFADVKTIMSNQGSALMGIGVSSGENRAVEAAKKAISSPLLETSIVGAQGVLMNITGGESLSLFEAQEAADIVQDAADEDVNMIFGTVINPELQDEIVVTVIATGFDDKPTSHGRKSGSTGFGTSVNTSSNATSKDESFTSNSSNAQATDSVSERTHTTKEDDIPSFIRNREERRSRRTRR
In words: Induction of Staphylococcus aureus GTPase activity assessed as inorganic phosphate release upon GTP hydrolysis at less than 40 ug/ml preincubated for 10 mins before substrate addition measured after 2 hrs by malachite green based colorimetric analysis. In short, it runs like this:
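S. aureus FtsZ expressed in E. coli, 10 μM, with DMSO or compound (0.1–200 μg/mL) in 50 mM Tris HCl pH 7.4, 50 mM KCl, 2 mM Mg acetate, 5 mM CaCl2; duplicate reactions. After 10 min room-temperature pre-equilibration, 250 μM GTP added, 2 h at 37 °C. Pi by malachite green, A620, phosphate standard curve; expressed as percent of vehicle.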

Data set [3] deals with T1, Cell division protein FtsZ (Staphylococcus aureus). In words: Induction of Staphylococcus aureus FtsZ polymerization measured for 60 mins by microtiter plate-based light scattering assay. In a few lines: (§2)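 Turbidity assay. 10 μM SaFtsZ plus compound (0–40 μg/mL) in 50 mM Tris HCl pH 7.4, 50 mM KCl, 2 mM magnesium acetate, 5 mM CaCl2, pre-equilibrated 10 min at room temperature. Started by adding 1 mM GTP or FtsZ; A340 followed for 60 min at 25 °C. For polymer stability, 1 mM GDP added mid-run.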

The target is the same in data set [4]. As to the kind of experiment: Induction of Staphylococcus aureus FtsZ polymerization at 40 ug/ml measured for 60 mins by microtiter plate-based light scattering assay. In short, it runs like this: as §2
Data set [5] concerns Enterococcus faecalis. As to the kind of experiment: Antibacterial activity against log-phase vancomycin-resistant Enterococcus faecalis ATCC 51575 assessed as growth inhibition after 24 hrs by broth microdilution method. The data set is classed as functional. Conditions: ATCC 51575, 24 h. In short, it runs like this:
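CLSI broth microdilution in brain–heart infusion broth; log-phase bacteria at 10^5 CFU/mL, two-fold serial dilutions 64 to 0.031 μg/mL; 24 h aerobic incubation at 37 °C; OD600 read-out; MIC taken as lowest concentration inhibiting growth ≥90%.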
For orientation: Broth dilution looks for growth in wells or tubes with falling amounts of substance.

In data set [6] the test system is Enterococcus faecalis. In words: Antibacterial activity against log-phase vancomycin-sensitive Enterococcus faecalis ATCC 19433 assessed as growth inhibition after 24 hrs by broth microdilution method. Type of data set: functional. Conditions: ATCC 19433, 24 h. In short, it runs like this: (§3)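 CLSI broth microdilution. Log-phase bacteria at 10^5 CFU/mL with two-fold serial dilutions (64 to 0.031 μg/mL). S. aureus tested in cation-adjusted Mueller-Hinton broth; E. faecalis in brain–heart infusion broth. Aerobic incubation 24 h at 37 °C. OD600 read; MIC is the lowest concentration giving ≥90% growth inhibition.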

Data set [7] has as its system Staphylococcus aureus. In words: Antibacterial activity against log-phase methicillin-resistant Staphylococcus aureus ATCC 33591 assessed as growth inhibition after 24 hrs by broth microdilution method. The data set is classed as functional. Conditions: ATCC 33591, 24 h. In short, it runs like this:
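CLSI broth microdilution; 10^5 CFU/mL log-phase bacteria in cation-adjusted Mueller-Hinton broth with 2% NaCl, two-fold serial dilutions from 64 to 0.031 μg/mL; aerobic incubation 24 h at 37 °C; growth read as OD600; MIC = lowest concentration giving ≥90% growth inhibition.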

The test system of data set [8] is Staphylococcus aureus. In words: Antibacterial activity against log-phase methicillin-sensitive Staphylococcus aureus 8325-4 assessed as growth inhibition after 24 hrs by broth microdilution method. Type of data set: functional. Conditions: 8325-4, 24 h. In short, it runs like this: as §3
The target of data set [9] is T1, Cell division protein FtsZ (Staphylococcus aureus). In words: Residual Staphylococcus aureus GTPase activity assessed as inorganic phosphate release upon GTP hydrolysis at 40 ug/ml preincubated for 10 mins before substrate addition measured after 2 hrs by malachite green based colorimetric analysis.
Data set [10] addresses T2, Cell division protein FtsZ (Staphylococcus aureus, UniProt P0A031).
T2 sequence (P0A031 whole entry): T1 sequence (whole entry)
As to the kind of experiment: Binding affinity to Staphylococcus aureus FtsZ expressed in Escherichia coli cells assessed as dissociation constant by fluorescence spectroscopy. In short, it runs like this: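 Recombinant SaFtsZ from E. coli titrated stepwise into compound (7 or 10 μM) in 50 mM Tris HCl pH 7.4, 50 mM KCl, 2 mM magnesium acetate. After 3 min equilibration per addition, emission scanned 510–370 nm and buffer-only titration background subtracted. Kd obtained by fitting intensity changes to a 1:1 binding model.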

Data set [11] concerns HEK293. In words: Cytotoxicity against human HEK293 cells after 4 days by MTT assay. The data set is classed as cell-based. Conditions: HEK293, 96 h. In a few lines:
as §1

For another data set, the system named is MDCK. In words: Cytotoxicity against dog MDCK cells after 4 days by MTT assay. The data set is classed as cell-based. Conditions: Canis lupus familiaris, 96 h. In a few lines:
as §1

Data set [12] deals with T1, Cell division protein FtsZ (Staphylococcus aureus). As to the kind of experiment: Induction of Staphylococcus aureus FtsZ polymerization at 40 ug/ml measured for 60 mins by microtiter plate-based light scattering assay in presence of GTP.
The target of data set [13] is Tubulin beta chain (Sus scrofa) (UniProt P02554). In words: Induction of pig MAP-rich beta-tubulin polymerization at 40 ug/ml measured for 60 mins by microtiter plate based light scattering assay. In short, it runs like this:
(§4)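 Porcine tubulin (70% β-tubulin, 30% MAPs) at 2 mg/mL with 1 mM GTP and compound in 80 mM PIPES NaOH pH 7.0, 2 mM MgCl2, 1 mM EGTA. A340 followed continuously at 37 °C for 60 min.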

The target is the same in data set [14]. In words: Induction of pig MAP-rich beta-tubulin polymerization at 25 ug/ml measured for 60 mins by microtiter plate based light scattering assay. In a few lines: as §4
Data set [15] shares this target. Conditions: 10 ug/ml.

The results in this text go back to ChEMBL document CHEMBL2203109, “3-Phenyl substituted 6,7-dimethoxyisoquinoline derivatives as FtsZ-targeting antibacterial agents” (Bioorg Med Chem, 2012).

Converted amounts (≈) assume the structure as drawn. The source made the active and inactive calls. The calls are words filed in the database; no cut-off is given here.

Sequence of Tubulin beta chain (Sus scrofa) (P02554 whole entry): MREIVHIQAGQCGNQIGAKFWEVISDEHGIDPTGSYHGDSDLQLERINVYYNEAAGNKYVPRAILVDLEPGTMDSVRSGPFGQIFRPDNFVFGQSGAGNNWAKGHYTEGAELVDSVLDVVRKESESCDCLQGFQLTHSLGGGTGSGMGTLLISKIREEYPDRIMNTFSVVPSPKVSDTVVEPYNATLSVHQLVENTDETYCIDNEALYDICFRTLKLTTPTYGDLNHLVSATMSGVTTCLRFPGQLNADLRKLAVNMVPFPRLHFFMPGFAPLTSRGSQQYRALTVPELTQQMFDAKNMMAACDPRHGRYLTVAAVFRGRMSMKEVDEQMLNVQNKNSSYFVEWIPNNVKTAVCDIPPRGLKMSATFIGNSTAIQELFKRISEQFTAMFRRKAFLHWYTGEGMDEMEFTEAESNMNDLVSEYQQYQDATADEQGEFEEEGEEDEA

As usually defined, the MIC90 is the lowest concentration that inhibits either 90% of growth or 90% of the strains tested, depending on the study. By residual activity is commonly meant what remains of the control signal, in per cent. Take `COc1cc2cc(-c3cccc(-c4ccccc4)c3)nc(CCN=C(N)N)c2cc1OC`: the Activity result was “Non-toxic” with HEK293 [1] and “Dose-dependent effect” in data set [3]. Besides, the result in data set [2] and in data set [4] was Active. The MIC90 was found to be 8 µg/mL (≈ 18.8 µM) with Enterococcus faecalis [5], 8 µg/mL (≈ 18.8 µM) in the data set with Enterococcus faecalis [6], 2 µg/mL (≈ 4.69 µM) with Staphylococcus aureus [7] and 2 µg/mL (≈ 4.69 µM) with Staphylococcus aureus [8]. In addition, the residual activity in data set [9] was found to be 56%.

For orientation: Kd means the free concentration of one partner at which half of the binding sites on the other are occupied at equilibrium, for simple one-to-one binding. Consider `COc1cc2cc(-c3cccc(-c4ccc(-c5ccccc5)cc4)c3)[n+](C)c(C)c2cc1OC.[I-]`, for which the Activity result in data set [3] is “Dose-dependent effect”. Besides, in data set [4], the outcome was Active. For the same compound, the Kd in data set [10] amounted to 2000 nM. For the same compound, the MIC90 was 8 µg/mL in the data set on Enterococcus faecalis [5], 4 µg/mL in the data set on Enterococcus faecalis [6], 2 µg/mL with Staphylococcus aureus [7] and 1 µg/mL in the data set with Staphylococcus aureus [8]. Moreover, in data set [9], the residual activity was 30.2%.

As usually defined, the IC50 is the concentration that inhibits the measured activity by half. As for `COc1cc2cc(-c3cccc(-c4ccccc4)c3)nc(CN)c2cc1OC`, the half-inhibitory concentration (IC50) was found to be 3000 nM with HEK293 [11] and 7000 nM with MDCK. Further, the MIC90 with Enterococcus faecalis [5] was above 64 µg/mL; in the data set with Enterococcus faecalis [6], above 64 µg/mL; in the data set on Staphylococcus aureus [7], 16 µg/mL (≈ 43.2 µM); with Staphylococcus aureus [8], 8 µg/mL (≈ 21.6 µM).

In the case of `COc1cc2cc(-c3cccc(C(C)(C)C)c3)nc(CCN=C(N)N)c2cc1OC`, the Activity result was “Non-toxic” with HEK293 [1] and “Dose-dependent effect” in [3]. Further, the result in data set [4] and in [12] was Active. For the same compound, the MIC90 in the data set on Enterococcus faecalis [5] came out at 16 µg/mL (≈ 39.4 µM); in the data set with Enterococcus faecalis [6], 16 µg/mL (≈ 39.4 µM); with Staphylococcus aureus [7], 4 µg/mL (≈ 9.84 µM); with Staphylococcus aureus [8], 4 µg/mL (≈ 9.84 µM). Further, the residual activity in data set [9] was determined as 66.5%.

Consider `COc1cc2cc(-c3cccc(C(C)(C)C)c3)nc(CN=C(N)N)c2cc1OC`, for which the Activity entry is “Non-toxic” with HEK293 [1] and “Dose-dependent effect” in data set [3]. In [13], the outcome was inactive. In addition, the outcome in [4] was Active. Besides, the MIC90 in the data set with Enterococcus faecalis [5] is 16 µg/mL (≈ 40.8 µM); in the data set with Enterococcus faecalis [6] it was 16 µg/mL (≈ 40.8 µM); in the data set on Staphylococcus aureus [7] it was 8 µg/mL (≈ 20.4 µM); in the data set on Staphylococcus aureus [8], 4 µg/mL (≈ 10.2 µM). Also, the residual activity in data set [9] was 60.4%.

For `COc1cc2cc(-c3cccc(-c4ccccc4)c3)nc(N=C(N)N)c2cc1OC`, the 50% inhibitory concentration (IC50) in the data set with HEK293 [11] and with MDCK was 2200 nM each time. In addition, the MIC90 in the data set with Enterococcus faecalis [5] was determined as 8 µg/mL (≈ 20.1 µM); in the data set with Enterococcus faecalis [6] it was 8 µg/mL (≈ 20.1 µM); in the data set on Staphylococcus aureus [7], 4 µg/mL (≈ 10 µM); in the data set on Staphylococcus aureus [8], 8 µg/mL (≈ 20.1 µM).

Regarding `COc1cc2cc(-c3cccc(-c4ccc(C(C)(C)C)cc4)c3)[n+](C)c(C)c2cc1OC.[I-]`, the result in data set [13] was inactive. The Activity entry in data set [3] was “Dose-dependent effect”. Moreover, the result in [4] and in data set [12] was Active. Moreover, the equilibrium dissociation constant (Kd) in data set [10] was found to be 5400 nM. Besides, the MIC90 in the data set with Enterococcus faecalis [5] worked out at 8 µg/mL; in the data set on Enterococcus faecalis [6] it was 8 µg/mL; in the data set on Staphylococcus aureus [7] it was 8 µg/mL; in the data set with Staphylococcus aureus [8], 1 µg/mL. In data set [9], the residual activity is 14.9%.

Regarding `COc1cc2cc(-c3cccc(C(C)(C)C)c3)nc(CCN)c2cc1OC`, the IC50 in the data set on HEK293 [11] and in the data set with MDCK was 2200 nM throughout. Further, in data set [3], the Activity result is “Dose-dependent effect”. The result in data set [4] and in data set [12] was Active. The MIC90 in the data set on Enterococcus faecalis [5], in the data set on Enterococcus faecalis [6], in the data set on Staphylococcus aureus [7] and in the data set on Staphylococcus aureus [8] was 16 µg/mL (≈ 43.9 µM) each time. Also, the residual activity in data set [9] amounted to 59.7%.

As for `CC(=O)O[C@H]1C(=O)[C@@]2(C)[C@H]([C@H](OC(=O)c3ccccc3)[C@]3(O)C[C@H](OC(=O)[C@H](O)[C@@H](NC(=O)c4ccccc4)c4ccccc4)C(C)=C1C3(C)C)[C@]1(OC(C)=O)CO[C@@H]1C[C@@H]2O`, the result in data set [14] was Active.

Take `COC(=O)Nc1nc2cc(C(=O)c3cccs3)ccc2[nH]1`: the inhibition entry in data set [15] is “Active”.

In the case of `COc1cc2cc(-c3cccc(C(C)(C)C)c3)nc(C/N=C(/C)N)c2cc1OC`, the outcome in data set [2] and in data set [4] was Active. Besides, the Activity entry in [3] is “Dose-dependent effect”. Also, the MIC90 in the data set with Enterococcus faecalis [5] is 16 µg/mL (≈ 40.9 µM); in the data set on Enterococcus faecalis [6] it was 16 µg/mL (≈ 40.9 µM); in the data set on Staphylococcus aureus [7], 8 µg/mL (≈ 20.4 µM); in the data set on Staphylococcus aureus [8], 8 µg/mL (≈ 20.4 µM). Also, the residual activity in data set [9] turned out to be 64.8%.
